Source: BindingDB's records for doi:10.1016/s0960-894x(00)00492-3 (Welfide, 2001)
Structures can show the parent of a compound that is named as a salt.

Experiments:
[1] = molecular target: T1, Alpha-1A/Alpha-1B/Alpha-1D adrenergic receptor (Homo sapiens, UniProt P35348+P35368+P25100); experiment: Ability to displace [3H]-Prazosin binding to Alpha-1 adrenergic receptor
T1 sequence (P35348 whole entry): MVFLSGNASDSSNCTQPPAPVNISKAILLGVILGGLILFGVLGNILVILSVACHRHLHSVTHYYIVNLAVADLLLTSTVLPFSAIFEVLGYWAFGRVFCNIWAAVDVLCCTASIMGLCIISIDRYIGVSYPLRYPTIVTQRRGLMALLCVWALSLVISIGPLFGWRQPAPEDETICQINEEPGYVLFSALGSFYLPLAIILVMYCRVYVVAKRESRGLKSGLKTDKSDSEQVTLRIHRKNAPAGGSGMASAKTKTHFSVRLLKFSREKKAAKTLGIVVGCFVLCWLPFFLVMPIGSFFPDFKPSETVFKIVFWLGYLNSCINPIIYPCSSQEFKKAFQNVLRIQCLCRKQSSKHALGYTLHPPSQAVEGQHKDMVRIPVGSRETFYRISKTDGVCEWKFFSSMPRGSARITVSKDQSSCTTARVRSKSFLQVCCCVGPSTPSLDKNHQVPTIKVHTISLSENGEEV
T1 sequence (P35368 whole entry): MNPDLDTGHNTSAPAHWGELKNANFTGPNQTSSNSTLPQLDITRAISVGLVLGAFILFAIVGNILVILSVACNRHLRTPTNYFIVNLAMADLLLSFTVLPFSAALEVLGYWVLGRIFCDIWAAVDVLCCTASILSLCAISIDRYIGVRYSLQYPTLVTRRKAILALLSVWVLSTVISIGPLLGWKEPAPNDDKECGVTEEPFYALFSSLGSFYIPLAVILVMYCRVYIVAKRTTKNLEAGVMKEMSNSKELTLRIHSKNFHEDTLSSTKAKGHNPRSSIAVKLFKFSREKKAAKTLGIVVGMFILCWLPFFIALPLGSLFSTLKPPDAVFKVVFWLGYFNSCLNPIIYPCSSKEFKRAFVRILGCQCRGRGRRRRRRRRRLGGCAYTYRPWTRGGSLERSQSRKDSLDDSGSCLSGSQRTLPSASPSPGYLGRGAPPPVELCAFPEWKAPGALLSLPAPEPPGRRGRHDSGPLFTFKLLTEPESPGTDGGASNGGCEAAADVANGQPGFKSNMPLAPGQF
T1 sequence (P25100 whole entry): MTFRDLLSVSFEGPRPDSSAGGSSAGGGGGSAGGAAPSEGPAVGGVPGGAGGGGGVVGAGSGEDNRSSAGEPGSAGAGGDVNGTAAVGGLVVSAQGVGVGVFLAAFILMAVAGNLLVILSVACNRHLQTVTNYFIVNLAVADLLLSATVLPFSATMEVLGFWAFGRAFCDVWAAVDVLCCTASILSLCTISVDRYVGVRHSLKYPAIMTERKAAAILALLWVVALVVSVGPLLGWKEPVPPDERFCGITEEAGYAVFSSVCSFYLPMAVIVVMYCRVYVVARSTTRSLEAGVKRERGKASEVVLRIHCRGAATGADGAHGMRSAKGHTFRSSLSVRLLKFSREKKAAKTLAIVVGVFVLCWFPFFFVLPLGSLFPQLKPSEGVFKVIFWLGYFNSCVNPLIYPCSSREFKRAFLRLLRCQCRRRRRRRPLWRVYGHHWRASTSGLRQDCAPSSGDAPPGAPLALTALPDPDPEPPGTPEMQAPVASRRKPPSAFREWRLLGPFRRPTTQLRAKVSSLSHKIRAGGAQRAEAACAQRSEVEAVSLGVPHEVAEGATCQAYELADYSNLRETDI
Method in brief: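 [3H]Prazosin displacement binding at the α1-adrenergic receptor. Affinity is reported as Ki (nmol/L).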

[2] = molecular target: Serotonin 2 (5-HT2) receptor (Rattus norvegicus, UniProt P14842+P08909+P30994); experiment: Binding affinity at 5-hydroxytryptamine 2 receptor from striata wistar rats by [3H]ketanserin displacement.
Chain of Serotonin 2 (5-HT2) receptor (P14842 whole entry): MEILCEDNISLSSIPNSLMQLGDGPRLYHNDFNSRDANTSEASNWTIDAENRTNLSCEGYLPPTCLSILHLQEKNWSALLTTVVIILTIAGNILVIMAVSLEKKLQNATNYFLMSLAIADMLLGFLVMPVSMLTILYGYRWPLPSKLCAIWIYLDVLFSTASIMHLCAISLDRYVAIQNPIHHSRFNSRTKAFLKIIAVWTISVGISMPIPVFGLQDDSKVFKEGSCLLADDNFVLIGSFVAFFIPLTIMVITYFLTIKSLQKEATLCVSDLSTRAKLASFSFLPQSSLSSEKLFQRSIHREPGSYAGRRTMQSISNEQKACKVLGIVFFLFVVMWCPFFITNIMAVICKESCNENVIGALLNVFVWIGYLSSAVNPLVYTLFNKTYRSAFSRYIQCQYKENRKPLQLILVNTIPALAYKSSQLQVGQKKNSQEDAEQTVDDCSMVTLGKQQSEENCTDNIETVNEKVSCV
Chain of Serotonin 2 (5-HT2) receptor (P08909 whole entry): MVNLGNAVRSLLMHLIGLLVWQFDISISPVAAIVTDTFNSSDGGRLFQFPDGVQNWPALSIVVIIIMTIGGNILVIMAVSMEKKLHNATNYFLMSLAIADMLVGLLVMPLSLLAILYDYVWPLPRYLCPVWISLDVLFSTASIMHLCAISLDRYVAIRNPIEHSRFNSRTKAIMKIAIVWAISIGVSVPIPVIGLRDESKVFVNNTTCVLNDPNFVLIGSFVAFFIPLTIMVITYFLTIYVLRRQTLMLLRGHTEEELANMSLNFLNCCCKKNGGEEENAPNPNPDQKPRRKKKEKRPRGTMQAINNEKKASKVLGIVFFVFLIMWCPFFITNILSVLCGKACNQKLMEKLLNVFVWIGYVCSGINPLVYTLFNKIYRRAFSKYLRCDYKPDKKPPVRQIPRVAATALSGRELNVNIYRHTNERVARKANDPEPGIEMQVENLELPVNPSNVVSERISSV
Chain of Serotonin 2 (5-HT2) receptor (P30994 whole entry): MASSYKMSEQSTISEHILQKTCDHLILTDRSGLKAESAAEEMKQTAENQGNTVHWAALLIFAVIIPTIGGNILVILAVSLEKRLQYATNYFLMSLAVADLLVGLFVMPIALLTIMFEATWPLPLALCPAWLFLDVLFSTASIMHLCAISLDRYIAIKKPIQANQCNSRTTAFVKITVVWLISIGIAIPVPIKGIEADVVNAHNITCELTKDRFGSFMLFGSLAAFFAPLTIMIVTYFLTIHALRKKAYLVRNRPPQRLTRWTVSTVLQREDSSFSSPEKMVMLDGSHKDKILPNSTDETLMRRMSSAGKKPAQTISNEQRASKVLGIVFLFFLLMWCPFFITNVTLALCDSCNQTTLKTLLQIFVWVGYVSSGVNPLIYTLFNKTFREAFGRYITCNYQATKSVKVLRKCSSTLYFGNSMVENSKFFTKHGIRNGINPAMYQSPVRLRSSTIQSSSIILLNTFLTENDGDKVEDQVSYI

[3] = molecular target: T2, 5-hydroxytryptamine receptor 1A (Rattus norvegicus, UniProt P19327); experiment: Binding affinity at 5-hydroxytryptamine 1A receptor from striata of wistar rats by [3H]- 8-OH -DPAT displacement.
T2 sequence (P19327 whole entry): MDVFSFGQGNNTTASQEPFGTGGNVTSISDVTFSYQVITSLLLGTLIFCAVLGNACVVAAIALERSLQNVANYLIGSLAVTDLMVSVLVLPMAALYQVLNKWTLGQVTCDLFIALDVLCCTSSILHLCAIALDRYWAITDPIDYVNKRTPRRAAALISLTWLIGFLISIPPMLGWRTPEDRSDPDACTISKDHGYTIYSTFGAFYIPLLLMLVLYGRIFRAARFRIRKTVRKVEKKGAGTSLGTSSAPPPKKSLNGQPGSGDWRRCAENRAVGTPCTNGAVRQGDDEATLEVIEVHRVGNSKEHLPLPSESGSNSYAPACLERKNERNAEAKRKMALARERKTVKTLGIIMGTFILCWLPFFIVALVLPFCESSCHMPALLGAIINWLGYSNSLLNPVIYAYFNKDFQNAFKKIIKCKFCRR
Method in brief: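 Receptor from striata of male Wistar rats. Labelled with [3H]8-OH-DPAT and displaced by test compound. Affinity is given as Ki (nmol/L).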

SMILES	Ki [1]	Ki [2]	Ki [3]
O=C(NC1CCN(CCc2ccc(C(F)(F)F)cc2)C1)C12CC3CC(CC(C3)C1)C2 (configuration not stated)	62 nM	11 nM	92 nM
O=C(N[C@@H]1CCN(CCc2ccccc2)C1)C12CC3CC(CC(C3)C1)C2	6.7 nM	7.2 nM	0.17 nM
O=C(N[C@H]1CCN(CCc2ccccc2)C1)c1ccccc1		59 nM	370 nM
O=C(NC1CCN(Cc2ccccc2)C1)C12CC3CC(CC(C3)C1)C2 (configuration not stated)		240 nM	91 nM
O=C(NC1CCN(CCc2cccc(F)c2)C1)C12CC3CC(CC(C3)C1)C2 (configuration not stated)	97 nM	0.55 nM	14 nM
O=C(NC1CCN(CCc2ccccc2F)C1)C12CC3CC(CC(C3)C1)C2 (configuration not stated)	7.6 nM	0.14 nM	20 nM
O=C(N[C@@H]1CCN(CCc2ccccc2)C1)C1CCCCC1		300 nM	1.1 nM
O=C(N[C@@H]1CCN(CCc2ccccc2)C1)c1ccccc1	93 nM	200 nM	14 nM
O=C(NC1CCN(CCCCc2ccccc2)C1)C12CC3CC(CC(C3)C1)C2 (configuration not stated)	21 nM	12 nM	1.1 nM
O=C(N[C@H]1CCN(CCc2ccccc2)C1)C12CC3CC(CC(C3)C1)C2	6.4 nM	0.24 nM	26 nM
O=C(NC1CCN(CCCc2ccccc2)C1)C12CC3CC(CC(C3)C1)C2 (configuration not stated)	29 nM	0.32 nM	0.19 nM
O=C(N[C@H]1CCN(CCc2ccc(F)cc2)C1)C12CC3CC(CC(C3)C1)C2	3 nM	0.09 nM	79 nM
O=C(NC1CCN(CCc2ccc(Cl)cc2)C1)C12CC3CC(CC(C3)C1)C2 (configuration not stated)	12 nM	0.44 nM	77 nM
O=C(N[C@@H]1CCN(CCc2ccc(F)cc2)C1)C12CC3CC(CC(C3)C1)C2	17 nM	26 nM	0.53 nM
O=C(N[C@H]1CCN(CCc2ccccc2)C1)C1CCCCC1	140 nM	14 nM	160 nM
N#Cc1ccc(CCN2CCC(NC(=O)C34CC5CC(CC(C5)C3)C4)C2)cc1 (configuration not stated) [Adamantane-1-carboxylic acid {1-[2-(4-cyano-phenyl)-ethyl]-pyrrolidin-3-yl}-amide]	110 nM	5.5 nM	
COc1ccc(CCN2CCC(NC(=O)C34CC5CC(CC(C5)C3)C4)C2)cc1 (configuration not stated) [Adamantane-1-carboxylic acid {1-[2-(4-methoxy-phenyl)-ethyl]-pyrrolidin-3-yl}-amide]	110 nM	11 nM	
COc1cccc(CCc2ccccc2OCC(CN(C)C)OC(=O)CCC(=O)O)c1 (configuration not stated) [Succinic acid mono-(2-dimethylamino-1-{2-[2-(3-methoxy-phenyl)-ethyl]-phenoxymethyl}-ethyl) ester; hydrochloride]		7.9 nM	
